ChEMBL document CHEMBL4138091, “Quinazoline based α1-adrenoreceptor antagonists with potent antiproliferative activity in human prostate cancer cell lines” (Eur J Med Chem, 2017)
pIC50, pKi: −log10 of the molar value. Calls of active or inactive are those of the source. No cut-off for these calls is given here.

Tests used:
[1] = molecular target: T1, Alpha-1A adrenergic receptor (Homo sapiens, UniProt P35348); experiment: Displacement of [3H]prazosin from human alpha1A adrenoceptor expressed in CHO cell membranes after 30 mins
T1 sequence (P35348 whole entry): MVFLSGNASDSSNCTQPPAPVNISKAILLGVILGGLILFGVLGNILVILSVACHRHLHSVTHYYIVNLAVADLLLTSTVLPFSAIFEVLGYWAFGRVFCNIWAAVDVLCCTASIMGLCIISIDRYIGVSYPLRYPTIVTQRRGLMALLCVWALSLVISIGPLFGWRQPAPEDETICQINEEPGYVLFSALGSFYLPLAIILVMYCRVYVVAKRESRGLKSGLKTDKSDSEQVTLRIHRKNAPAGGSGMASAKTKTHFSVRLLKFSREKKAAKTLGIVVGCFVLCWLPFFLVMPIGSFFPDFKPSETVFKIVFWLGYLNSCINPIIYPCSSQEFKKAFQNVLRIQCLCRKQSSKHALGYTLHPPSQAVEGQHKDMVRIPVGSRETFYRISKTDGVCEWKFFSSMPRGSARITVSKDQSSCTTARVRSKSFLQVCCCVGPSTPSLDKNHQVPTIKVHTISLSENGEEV

[2] = molecular target: T2, Alpha-1B adrenergic receptor (Homo sapiens, UniProt P35368); experiment: Displacement of [3H]prazosin from human alpha1B adrenoceptor expressed in CHO cell membranes after 30 mins
T2 sequence (P35368 whole entry): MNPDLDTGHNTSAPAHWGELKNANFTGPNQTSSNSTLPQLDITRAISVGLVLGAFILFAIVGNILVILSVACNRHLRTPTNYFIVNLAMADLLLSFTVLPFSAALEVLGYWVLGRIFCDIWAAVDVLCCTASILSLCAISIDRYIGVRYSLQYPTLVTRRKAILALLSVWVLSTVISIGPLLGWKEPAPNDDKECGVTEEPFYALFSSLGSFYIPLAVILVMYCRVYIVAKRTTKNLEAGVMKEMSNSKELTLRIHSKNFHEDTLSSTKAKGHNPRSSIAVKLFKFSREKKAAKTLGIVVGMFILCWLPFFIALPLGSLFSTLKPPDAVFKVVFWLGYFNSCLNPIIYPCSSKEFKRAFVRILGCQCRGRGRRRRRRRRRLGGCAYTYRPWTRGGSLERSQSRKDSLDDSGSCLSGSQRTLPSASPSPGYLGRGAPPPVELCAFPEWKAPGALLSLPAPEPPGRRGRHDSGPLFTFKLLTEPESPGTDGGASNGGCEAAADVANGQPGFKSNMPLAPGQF

[3] = molecular target: T3, Alpha-1D adrenergic receptor (Homo sapiens, UniProt P25100); experiment: Displacement of [3H]prazosin from human alpha1D adrenoceptor expressed in CHO cell membranes after 30 mins
T3 sequence (P25100 whole entry): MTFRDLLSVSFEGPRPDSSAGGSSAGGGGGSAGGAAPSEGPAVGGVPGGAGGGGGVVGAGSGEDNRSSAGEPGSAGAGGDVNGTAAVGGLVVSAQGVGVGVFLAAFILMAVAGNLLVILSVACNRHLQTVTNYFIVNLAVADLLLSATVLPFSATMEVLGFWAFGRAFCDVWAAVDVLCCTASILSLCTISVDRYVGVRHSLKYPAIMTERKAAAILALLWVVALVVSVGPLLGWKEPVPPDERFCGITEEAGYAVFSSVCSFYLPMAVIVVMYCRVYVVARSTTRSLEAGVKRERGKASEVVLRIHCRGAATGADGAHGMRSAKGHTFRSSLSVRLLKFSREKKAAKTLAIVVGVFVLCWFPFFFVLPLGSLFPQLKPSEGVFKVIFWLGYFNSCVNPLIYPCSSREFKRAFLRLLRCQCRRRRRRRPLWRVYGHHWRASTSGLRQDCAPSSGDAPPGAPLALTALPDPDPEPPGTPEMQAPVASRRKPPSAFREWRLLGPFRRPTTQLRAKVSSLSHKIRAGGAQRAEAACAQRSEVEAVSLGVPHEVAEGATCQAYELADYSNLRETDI

[4] = system: Panel NCI-60 (60 carcinoma cell lines); experiment: Antiproliferative activity against human NCI60 cells at 10 uM after 48 hrs by SRB assay; type: functional, cell-based
How it was run: (§1)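 NCI one-dose screen at 10 µM across 60 human tumour lines, 48 h exposure; growth given relative to no-drug control and to time-zero cell number, so 0–100 means inhibition and below 0 lethality; 100 means no inhibition.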

LNCaP [5] = experiment: Induction of necrosis in human LNCAP cells assessed as loss of plasma membrane integrity at 1 to 10 uM after 24 hrs by trypan blue staining-based Neubauer hemocytometric method; type: functional, cell-based
How it was run: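 LNCaP cells seeded at 1 × 10⁶ cells/well, treated 1–10 µM for 24 h at 37 °C, 5% CO₂; scraped into PBS, mixed 1:1 with 0.5% trypan blue, counted on a Neubauer hemocytometer; percentage of stained cells from at least 3 separate counts.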

LNCaP [6] = experiment: Induction of apoptosis in human LNCAP cells assessed as increase in DNA fragmentation at 1 to 10 uM after 24 hrs by spectrophotometer relative to control; type: functional
How it was run: (§2)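 LNCaP cells seeded at 1 × 10³ cells/well, treated 1–10 µM for 24 h at 37 °C, 5% CO₂; lysed 30 min, centrifuged, supernatant ELISA with biotin anti-histone and peroxidase anti-DNA antibodies on streptavidin plate, ABTS 20 min, read 405 nm. Fold increase = treated/untreated absorbance; mean ± SD, three independent experiments.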

LNCaP [7] = experiment: Antioxidant activity in human LNCAP cells assessed as inhibition of t-BuOOH-induced ROS level at 1 to 10 uM after 30 mins by DCFH-DA dye-based spectrofluorometric analysis relative to control; type: functional
LNCaP [8] = experiment: Prooxidant activity in human LNCAP cells assessed as increase in depletion of intercellular GSH level at 1 to 10 uM after 24 hrs by MCB dye-based spectrofluorometric analysis; type: functional, cell-based
How it was run: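 LNCaP cells seeded at 2 × 10⁴ cells/well, treated 1–10 µM for 24 h at 37 °C, 5% CO₂; washed, 50 µM monochlorobimane in PBS 30 min at 37 °C, fluorescence read at excitation 360 nm, emission 465 nm; arbitrary fluorescence units; mean ± SD, three independent experiments.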

DU-145 [9] = experiment: Antiproliferative activity against human DU145 cells at 0.1 to 50 uM after 120 hrs by MTT assay; type: functional, cell-based
How it was run: (§3)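 DU-145, PC-3 and LNCaP cells grown in RPMI with 10% fetal calf serum, 37 °C, 5% CO₂; seeded at 5 × 10³ cells/well, exposed to 0.1–50 µM for 120 h. After PBS wash, MTT (5 mg/mL) in PBS 4 h, formazan dissolved in isopropanol, read at 570 nm. Viability as % of untreated; IC50 from at least three independent dose-response curves.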

PC-3 [10] = experiment: Antiproliferative activity against human PC3 cells at 0.1 to 50 uM after 120 hrs by MTT assay; type: functional, cell-based; how it was run: as §3
LNCaP [11] = experiment: Antiproliferative activity against human LNCAP cells at 0.1 to 50 uM after 120 hrs by MTT assay; type: functional, cell-based; how it was run: as §3
DU-145 [12] = experiment: Antiproliferative activity against human DU145 cells at 10 uM after 48 hrs by SRB assay relative to control; type: functional; how it was run: as §1
PC-3 [13] = experiment: Growth inhibition of human PC3 cells at 10 uM after 48 hrs by SRB assay relative to control; type: functional; conditions: PC-3, 48 h, read-out: GI; how it was run: as §1
DU-145 [14] = experiment: Antiproliferative activity against human DU145 cells after 120 hrs by MTT assay; type: functional, cell-based; conditions: DU-145, 120 h; how it was run: as §3
PC-3 [15] = experiment: Antiproliferative activity against human PC3 cells after 120 hrs by MTT assay; type: functional, cell-based; conditions: PC-3, 120 h; how it was run: as §3
LNCaP [16] = experiment: Antiproliferative activity against human LNCAP cells after 120 hrs by MTT assay; type: functional, cell-based; how it was run: as §3
Homo sapiens [17] = species: Homo sapiens; experiment: Selectivity ratio of Ki for human alpha1A adrenoceptor to Ki for human alpha1B adrenoceptor
Homo sapiens [18] = species: Homo sapiens; experiment: Selectivity ratio of Ki for human alpha1D adrenoceptor to Ki for human alpha1B adrenoceptor
[19] = Selectivity index, ratio of cytotoxic concentration for HGF cells to IC50 for human LNCAP cells; type: toxicity; conditions: HGF cells and LNCAP cells, read-out: Selectivity Index
[20] = Selectivity index, ratio of cytotoxic concentration for HGF cells to IC10 for human LNCAP cells; type: toxicity; conditions: HGF cells and LNCAP cells, read-out: Selectivity Index
LNCaP [21] = experiment: Induction of apoptosis in human LNCAP cells assessed as increase in DNA fragmentation after 24 hrs by spectrophotometer; type: functional, cell-based; how it was run: as §2
LNCaP [22] = experiment: Antioxidant activity in human LNCAP cells assessed as inhibition of t-BuOOH-induced ROS level after 30 mins by DCFH-DA dye-based spectrofluorometric analysis; type: functional, cell-based
LNCaP [23] = experiment: Antioxidant activity in human LNCAP cells assessed as inhibition of t-BuOOH-induced ROS level at 1 to 10 uM after 24 hrs by DCFH-DA dye-based spectrofluorometric analysis; type: functional, cell-based
LNCaP [24] = experiment: Induction of ROS generation in human LNCAP cells after 24 hrs by DCFH-DA dye-based spectrofluorometric analysis; type: functional, cell-based
How it was run: (§4)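 LNCaP cells seeded at 2 × 10⁴ cells/well, exposed to compounds (1–10 µM) for 24 h; then loaded with 5 µM DCFH-DA in PBS, 37 °C, 5% CO₂, 30 min, washed, fluorescence read (excitation 485 nm). Antioxidant lines involve t-BuOOH challenge. Output as fold increase of intracellular ROS over untreated; mean ± SD, three independent experiments.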

LNCaP [25] = experiment: Induction of ROS generation in human LNCAP cells at 1 to 10 uM after 24 hrs by DCFH-DA dye-based spectrofluorometric analysis relative to control; type: functional; how it was run: as §4
LNCaP [26] = experiment: Induction of apoptosis in human LNCAP cells assessed as increase in DNA fragmentation at 10 uM after 24 hrs by spectrophotometer relative to control; type: functional
How it was run: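 LNCaP cells seeded at 1 × 10³ cells/well, exposed to compounds (1–10 µM range) for 24 h at 37 °C, 5% CO₂; lysed, supernatant run in Cell Death Detection ELISAplus (biotin anti-histone/peroxidase anti-DNA on streptavidin plate, ABTS substrate 20 min); absorbance 405 nm. DNA fragmentation given as fold increase, treated/untreated absorbance; mean SD of three independent experiments, t-test vs untreated.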

Structure (SMILES) | pKi [1] | pKi [2] | pKi [3] | Activity [4] | Activity (DU-145 [9]) | Activity (PC-3 [10]) | Activity (LNCaP [11]) | other results
COc1cc2nc(N3CCC[C@H](N)C3)nc(N)c2cc1OC | 6.72 | 7.26 | 7.55 | inactive | inactive | inactive | inactive | Activity (LNCaP [5]): inactive; Activity (LNCaP [6]): inactive; inhibition (LNCaP [7]): inactive; Activity (LNCaP [8]): inactive
COc1cc2nc(N3CCC[C@H](NC4=CC(=O)c5ccccc5C4=O)C3)nc(N)c2cc1OC | 8.15 | 9.28 | 8.67 | Active | – | – | – | Activity (DU-145 [12]): 54%; inhibition of growth at 10 µM (PC-3 [13]): 77%; pIC50 (DU-145 [14]): 4.73; pIC50 (PC-3 [15]): 4.74; pIC50 (LNCaP [16]): 5.20; Ratio Ki (Homo sapiens [17]): 13; Ratio Ki (Homo sapiens [18]): 4; Activity (LNCaP [5]): inactive; selectivity ratio [19]: 4.7; selectivity ratio [20]: 9.1; fold change (FC) (LNCaP [6]): 9.9; Activity (LNCaP [21]): Dose-dependent effect; inhibition (LNCaP [22]): Dose-dependent effect; inhibition (INH) (LNCaP [7]): 34%; inhibition (LNCaP [23]): inactive; Activity (LNCaP [24]): Dose-dependent effect; Activity (LNCaP [25]): 56%; Activity (LNCaP [8]): Active
COc1cc2nc(N3CCC[C@H](NC(=O)[C@H]4COc5ccccc5O4)C3)nc(N)c2cc1OC | 7.74 | 7.20 | 7.31 | inactive | inactive | inactive | inactive | –
COc1cc2nc(N3CCC[C@@H](N)C3)nc(N)c2cc1OC | < 6.00 | 6.75 | 6.99 | – | – | – | – | –
COc1cc2nc(N3CCN(C(=O)C4COc5ccccc5O4)CC3)nc(N)c2cc1OC (centres undefined) [DOXAZOSIN] | – | – | – | – | – | – | – | pIC50 (DU-145 [14]): 4.51; pIC50 (PC-3 [15]): 4.92; pIC50 (LNCaP [16]): 4.98; Activity (LNCaP [5]): inactive; fold change (FC) (LNCaP [26]): 2.2
COc1cc2nc(N3CCC[C@@H](NC(=O)[C@H]4COc5ccccc5O4)C3)nc(N)c2cc1OC | < 6.00 | 7.33 | 6.53 | – | – | – | – | –
COc1cc2nc(N3CCC[C@H](NC(=O)[C@@H]4COc5ccccc5O4)C3)nc(N)c2cc1OC | 7.48 | 8.13 | 7.88 | inactive | inactive | inactive | inactive | –
COc1cc2nc(N3CCC[C@@H](NC(=O)[C@@H]4COc5ccccc5O4)C3)nc(N)c2cc1OC | < 6.00 | 6.50 | < 6.00 | – | – | – | – | –
COc1cc2nc(N3CCC[C@H](NC(=O)c4ccco4)C3)nc(N)c2cc1OC | 9.20 | 9.55 | 9.48 | inactive | inactive | inactive | inactive | –
COc1cc2nc(N3CCC[C@@H](NC(=O)c4ccco4)C3)nc(N)c2cc1OC | 6.96 | 7.37 | 7.43 | inactive | inactive | inactive | inactive | –
COc1cc2nc(N3CCC[C@@H](NC4=CC(=O)c5ccccc5C4=O)C3)nc(N)c2cc1OC | 6.92 | 7.60 | 7.47 | Active | – | – | – | Activity (DU-145 [12]): 54%; inhibition of growth at 10 µM (PC-3 [13]): 45.5%; pIC50 (DU-145 [14]): 4.75; pIC50 (PC-3 [15]): 4.73; pIC50 (LNCaP [16]): 5.24
